Test results: ChEMBL document CHEMBL4017500 (J Med Chem, 2017)
Calls of active or inactive are those of the source. The rule behind the calls is not given here.

Columns and labels:
[1] = system: Bacteria; assay: Inhibition of bacterial MBP-fused NDM1 expressed in Escherichia coli BL21(DE3) ausing fluorocillin as substrate preincubated for 20 mins followed by substrate addition measured at 1 sec time interval for 25 mins in presence of ZnSO4 by fluorescence assay
[2] = biological target: Histone deacetylase 1 (Homo sapiens) (UniProt Q13547); assay: Inhibition of full length human C-terminal FLAG/His-tagged HDAC1 expressed in baculovirus infected sf9 cells at 10 uM using HDAC substrate 3 preincubated for 5 mins followed by substrate addition measured after 30 mins by fluorescence assay
Histone deacetylase 1 (Homo sapiens), sequence (Q13547 whole entry): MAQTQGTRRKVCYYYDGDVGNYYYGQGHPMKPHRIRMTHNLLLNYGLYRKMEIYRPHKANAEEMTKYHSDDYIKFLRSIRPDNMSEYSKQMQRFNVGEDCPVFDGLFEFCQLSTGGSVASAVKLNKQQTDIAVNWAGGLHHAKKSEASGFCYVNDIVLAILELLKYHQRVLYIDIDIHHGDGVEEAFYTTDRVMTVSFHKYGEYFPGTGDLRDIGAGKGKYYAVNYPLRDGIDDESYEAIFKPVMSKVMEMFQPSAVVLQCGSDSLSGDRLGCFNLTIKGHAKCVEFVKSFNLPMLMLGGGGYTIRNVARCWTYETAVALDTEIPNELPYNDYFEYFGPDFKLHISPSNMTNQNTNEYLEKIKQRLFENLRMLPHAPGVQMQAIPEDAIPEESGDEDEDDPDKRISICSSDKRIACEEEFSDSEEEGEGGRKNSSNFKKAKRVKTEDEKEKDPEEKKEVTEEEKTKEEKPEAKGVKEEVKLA
Summary of the method: (§1)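 Inhibitor pre-incubated 5 min, then HDAC substrate 3 (20 μM) added, 30 min at 37 °C. Developer added for 15 min at room temperature; fluorescence read at ex/em 360/460 nm. Activity relative to no-inhibitor wells, with 200 μM SAHA as 0%. Run in triplicate.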

[3] = biological target: T1, Protein deacetylase HDAC6 (Homo sapiens) (UniProt Q9UBN7); assay: Inhibition of full length human N-terminal GST-tagged HDAC6 expressed in baculovirus infected sf9 cells at 50 to 100 uM using HDAC substrate 3 preincubated for 5 mins followed by substrate addition measured after 30 mins by fluorescence assay; summary of the method: as §1
T1 sequence (whole entry): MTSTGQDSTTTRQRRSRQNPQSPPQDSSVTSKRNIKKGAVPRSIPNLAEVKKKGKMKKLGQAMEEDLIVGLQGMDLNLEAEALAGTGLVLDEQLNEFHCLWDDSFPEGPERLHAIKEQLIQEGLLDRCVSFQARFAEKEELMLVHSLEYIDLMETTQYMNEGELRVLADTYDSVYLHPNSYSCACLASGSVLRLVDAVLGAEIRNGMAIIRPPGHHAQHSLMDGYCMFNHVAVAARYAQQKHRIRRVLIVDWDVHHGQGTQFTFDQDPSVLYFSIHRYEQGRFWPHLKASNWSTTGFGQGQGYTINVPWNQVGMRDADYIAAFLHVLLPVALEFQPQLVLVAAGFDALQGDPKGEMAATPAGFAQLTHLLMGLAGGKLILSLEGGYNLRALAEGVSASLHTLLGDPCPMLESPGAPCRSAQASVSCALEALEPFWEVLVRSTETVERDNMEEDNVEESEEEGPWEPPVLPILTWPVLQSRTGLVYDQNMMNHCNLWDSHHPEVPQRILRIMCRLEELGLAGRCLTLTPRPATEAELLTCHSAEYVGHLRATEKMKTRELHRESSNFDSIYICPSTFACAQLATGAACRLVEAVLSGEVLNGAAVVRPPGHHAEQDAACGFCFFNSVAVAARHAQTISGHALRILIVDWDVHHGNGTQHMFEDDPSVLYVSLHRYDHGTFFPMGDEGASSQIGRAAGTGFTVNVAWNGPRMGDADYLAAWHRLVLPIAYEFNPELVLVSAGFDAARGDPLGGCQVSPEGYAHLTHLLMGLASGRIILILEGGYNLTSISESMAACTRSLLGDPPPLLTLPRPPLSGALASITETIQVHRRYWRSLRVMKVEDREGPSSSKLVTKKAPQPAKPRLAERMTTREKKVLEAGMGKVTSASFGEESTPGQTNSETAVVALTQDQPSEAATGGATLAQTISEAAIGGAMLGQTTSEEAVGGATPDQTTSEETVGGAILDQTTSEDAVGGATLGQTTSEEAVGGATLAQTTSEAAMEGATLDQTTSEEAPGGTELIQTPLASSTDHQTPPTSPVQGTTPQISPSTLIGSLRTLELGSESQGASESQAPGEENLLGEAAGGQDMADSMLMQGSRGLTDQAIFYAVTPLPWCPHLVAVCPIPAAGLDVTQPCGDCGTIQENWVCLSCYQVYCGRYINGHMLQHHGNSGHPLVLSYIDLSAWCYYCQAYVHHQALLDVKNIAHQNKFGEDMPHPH

[4] = system: Bacteria; assay: Binding affinity to bacterial CoCoNDM-1 expressed in Escherichia coli BL21(DE3) assessed as CoCoNDM-1-compound ternary complex formation at 1 equiv by 1H NMR spectroscopic method
Summary of the method: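 Apo-NDM-1 concentrated to ~1 mM and loaded with 2 equiv CoCl2. Samples in 50 mM HEPES, 150 mM NaCl, 10% D2O, pH 6.8. Compounds from 50–100 mM DMSO stocks titrated in ~5 μL aliquots. 1H spectra recorded at 292 K, 300.16 MHz.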

[5] = Metal chelating activity assessed as Co2+-compound complex formation at 1 equiv by 1H NMR spectroscopic method; format: functional
Summary of the method: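 Apo-NDM-1 concentrated to ~1 mM and given 2 equivalents of CoCl2, in 50 mM HEPES, 150 mM NaCl, 10% D2O, pH 6.8. Compounds, from DMSO stocks of 50–100 mM, titrated in. 1H NMR spectra recorded at 292 K at 300.16 MHz.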

[6] = Fluorescence quenching activity assessed as reduction in tryptophan fluorescence up to 32 uM after 30 mins by luminescence spectrometric method; design: scale not given: the % may be the effect or the level left
Summary of the method: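 NDM-1 (2 μM final) in 50 mM HEPES pH 7.5 with compound at 4–32 μM for 30 min. Excitation 280 nm, emission scanned 300–400 nm, intensity taken at 348 nm. Scaled with buffer as 0% and inhibitor-free enzyme as 100%. Free L-tryptophan (2 μM) run as control.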

[7] = system: Escherichia coli; assay: Inhibition of NDM1 in Escherichia coli isolate Ch8.69 assessed as potentiation of imipenem-induced antibacterial activity by measuring imipenem MIC at 100 mg/L after 18 to 20 hrs by broth microdilution assay (reference value: 4 mg/L)
[8] = system: Escherichia coli; assay: Inhibition of NDM1 in Escherichia coli isolate Ah8.75 assessed as potentiation of imipenem-induced antibacterial activity by measuring imipenem MIC at 100 mg/L after 18 to 20 hrs by broth microdilution assay (reference value: 16 mg/L)
[9] = biological target: Metallo-beta-lactamase type 2 (Klebsiella pneumoniae) (UniProt C7C422); assay: Inhibition of NDM1 in Klebsiella pneumoniae isolate Pd1.48 assessed as potentiation of imipenem-induced antibacterial activity by measuring imipenem MIC at 100 mg/L after 18 to 20 hrs by broth microdilution assay (reference value: 8 mg/L)
Metallo-beta-lactamase type 2 (Klebsiella pneumoniae), sequence (C7C422 whole entry): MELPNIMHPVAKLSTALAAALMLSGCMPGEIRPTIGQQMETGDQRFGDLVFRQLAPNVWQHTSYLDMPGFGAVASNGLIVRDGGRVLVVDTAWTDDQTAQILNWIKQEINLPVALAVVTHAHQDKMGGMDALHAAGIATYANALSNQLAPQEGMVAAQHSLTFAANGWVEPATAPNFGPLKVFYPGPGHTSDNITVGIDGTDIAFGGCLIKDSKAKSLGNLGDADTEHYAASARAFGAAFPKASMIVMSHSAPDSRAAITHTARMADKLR

[10] = system: Escherichia coli; assay: Effect on growth of Escherichia coli isolate Ah8.74 at 100 mg/L after 18 to 20 hrs by broth microdilution assay
Summary of the method: (§2)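 Mueller-Hinton broth microdilution per CLSI, triplicate. blaNDM-1 clinical isolates grown from OD600 0.1 to 0.224 (~1–2 × 10^8 CFU/mL), diluted 3 μL into 4997 μL MH, and 100 μL added to 100 μL of compound (100 mg/L) alone. Incubated 37 °C for 18–20 h, then scored for growth.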

[11] = system: Klebsiella pneumoniae; assay: Effect on growth of Klebsiella pneumoniae isolate Cm1.62 at 100 mg/L after 18 to 20 hrs by broth microdilution assay; summary of the method: as §2
[12] = biological target: Beta-lactamase VIM-2 (Pseudomonas aeruginosa, UniProt Q9K2N0); assay: Inhibition of Pseudomonas aeruginosa VIM2 expressed in Escherichia coli BL21(DE3) using fluorocillin as substrate preincubated for 10 mins followed by substrate addition measured after 20 mins by HTS assay

In the case of `Nc1cccc(-c2cc(C(=O)O)nc(C(=O)O)c2)c1`, the inhibition [1] is reported as “Active”, the inhibition [2] is reported as “inactive” and the inhibition [3] is reported as < 50%. For the same compound, the Activity [4] was “Active”, the Activity [5] was “Active” and the Activity [6] was 50%. It also gave an MIC [7] of 0.5 µg/mL, an MIC [8] of 0.5 µg/mL and an MIC [9] of 0.5 µg/mL. For the same compound, the Activity [10] was “Non-Toxic”, the Activity [11] was “Non-Toxic” and the IC50 [12] was 0.21 µM.
